Source: ChEMBL document CHEMBL2412953, “Synthesis and biological evaluation of new N-alkylcarbazole derivatives as STAT3 inhibitors: preliminary study” (Eur J Med Chem, 2013)
Calls of active or inactive are those of the source. The calls are words filed in the database; no cut-off is given here.

Legend:
[1] = system: THP-1; experiment: Inhibition of TNFalpha and LPS-induced NFkappaB activation in human THP1 cells at 50 uM incubated for 30 mins prior to TNFalpha and LPS-induction measured after 30 mins by EMSA; assay type: cell-based
Summary of the method: (§1)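 THP-1 cells (1.5 × 10⁶/mL) pretreated 30 min with compound, then stimulated 30 min with IFNγ (STAT1) or TNFα plus LPS (NF-κB). Nuclear extracts were analysed for DNA-binding by EMSA.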

[2] = system: THP-1; experiment: Effect on total STAT3 level in IL-6-stimulated human THP1 cells at 50 uM incubated for 30 mins prior to IL-6 stimulation measured after 15 mins by Western blot analysis; assay type: functional, cell-based
[3] = biological target: T1, Signal transducer and activator of transcription 1-alpha/beta (Homo sapiens) (UniProt P42224); experiment: Inhibition of IFNgamma-induced STAT1 activation in human THP1 cells at 50 uM incubated for 30 mins prior to IFNgamma induction measured after 30 mins by EMSA; assay type: cell-based; conditions: THP-1; summary of the method: as §1
T1 sequence (whole entry): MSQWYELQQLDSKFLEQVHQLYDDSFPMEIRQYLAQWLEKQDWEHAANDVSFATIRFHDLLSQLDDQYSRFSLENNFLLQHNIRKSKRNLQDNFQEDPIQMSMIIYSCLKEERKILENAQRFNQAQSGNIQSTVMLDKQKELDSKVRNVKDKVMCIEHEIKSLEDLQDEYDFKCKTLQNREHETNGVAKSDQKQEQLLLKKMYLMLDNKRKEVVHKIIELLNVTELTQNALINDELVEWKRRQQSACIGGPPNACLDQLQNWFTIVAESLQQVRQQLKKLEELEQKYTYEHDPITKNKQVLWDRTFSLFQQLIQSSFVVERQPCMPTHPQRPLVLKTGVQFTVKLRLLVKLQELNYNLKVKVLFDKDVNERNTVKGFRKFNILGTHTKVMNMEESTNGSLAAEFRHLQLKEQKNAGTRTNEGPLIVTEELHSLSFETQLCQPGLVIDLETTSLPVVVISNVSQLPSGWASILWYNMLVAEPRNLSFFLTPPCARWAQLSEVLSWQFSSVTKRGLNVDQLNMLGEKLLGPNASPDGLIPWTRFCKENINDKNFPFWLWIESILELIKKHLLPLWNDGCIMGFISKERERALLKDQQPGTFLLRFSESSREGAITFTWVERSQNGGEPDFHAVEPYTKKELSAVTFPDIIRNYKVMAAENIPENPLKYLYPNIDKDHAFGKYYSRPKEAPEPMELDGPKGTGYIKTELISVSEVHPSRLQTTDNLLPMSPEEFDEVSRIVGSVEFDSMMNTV

[4] = biological target: Signal transducer and activator of transcription 3 (Homo sapiens) (UniProt P40763); experiment: Inhibition of IL-6-induced cytosolic STAT3 phosphorylation at Tyr705 in human THP1 cells at 50 uM incubated for 30 mins prior to IL-6 induction measured after 15 mins by Western blot analysis; assay type: cell-based; conditions: THP-1
Summary of the method: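 THP-1 cells (1.5 × 10⁶/mL) pretreated 30 min, then IL-6 20 ng/mL for 15 min. Cells were lysed at 4 °C in HEPES pH 7.4 NP-40 buffer with protease and phosphatase inhibitors. Lysate protein was run on 7.5% SDS-PAGE, blotted to PVDF and probed overnight at 4 °C with rabbit anti-phospho-Tyr705 STAT3.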

[5] = biological target: Signal transducer and activator of transcription 3 (Homo sapiens) (UniProt P40763); experiment: Inhibition of IL-6-stimulated STAT3 activation in human THP1 cells at 50 uM incubated for 30 mins prior to IL-6 stimulation measured after 15 mins by EMSA relative to control; assay type: cell-based; conditions: THP-1
Summary of the method: (§2)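 THP-1 cells (1.5 × 10⁶/mL; RPMI 1640, 10% FBS, 37 °C, 5% CO₂) pretreated 30 min with compound, then IL-6 20 ng/mL for 15 min. Nuclear extracts, made with protease inhibitors, were assayed for STAT3 DNA-binding by EMSA in Hepes pH 7.9 buffer with poly(dI-dC). Gel bands quantified by densitometry; % inhibition versus IL-6 alone, mean ± SD.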

[6] = biological target: Signal transducer and activator of transcription 3 (Homo sapiens) (UniProt P40763); experiment: Inhibition of IL-6-stimulated STAT3 activation in human THP1 cells at 100 uM incubated for 30 mins prior to IL-6 stimulation measured after 15 mins by EMSA relative to control; assay type: cell-based; conditions: THP-1; summary of the method: as §2

Sequence of Signal transducer and activator of transcription 3 (Homo sapiens) (P40763 whole entry): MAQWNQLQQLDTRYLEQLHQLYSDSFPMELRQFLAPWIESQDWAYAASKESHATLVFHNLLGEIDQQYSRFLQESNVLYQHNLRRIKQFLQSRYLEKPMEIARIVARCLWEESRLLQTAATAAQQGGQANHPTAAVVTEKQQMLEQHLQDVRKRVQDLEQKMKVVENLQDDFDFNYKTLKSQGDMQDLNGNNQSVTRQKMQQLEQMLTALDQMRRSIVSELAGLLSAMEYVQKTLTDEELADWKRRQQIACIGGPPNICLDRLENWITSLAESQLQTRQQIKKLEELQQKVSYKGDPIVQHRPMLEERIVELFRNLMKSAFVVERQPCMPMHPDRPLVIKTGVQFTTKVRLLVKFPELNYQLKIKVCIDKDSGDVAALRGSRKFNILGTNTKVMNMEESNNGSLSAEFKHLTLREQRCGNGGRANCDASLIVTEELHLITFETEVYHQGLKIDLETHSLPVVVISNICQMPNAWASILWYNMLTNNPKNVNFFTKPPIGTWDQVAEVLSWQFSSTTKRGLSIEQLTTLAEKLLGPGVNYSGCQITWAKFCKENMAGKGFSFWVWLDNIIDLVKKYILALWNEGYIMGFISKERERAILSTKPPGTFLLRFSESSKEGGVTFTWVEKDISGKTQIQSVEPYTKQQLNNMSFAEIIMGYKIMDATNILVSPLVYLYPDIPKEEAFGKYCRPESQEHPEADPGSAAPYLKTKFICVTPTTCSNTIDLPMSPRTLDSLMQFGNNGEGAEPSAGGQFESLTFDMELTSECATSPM

## COC(=O)c1cc(OCCCCCCn2c3ccc(OC)cc3c3c(C)ccc(C)c32)cc(C(=O)OC)c1
[1]
  inhibition: inactive
[2]
  Activity: inactive
[3]
  inhibition: inactive
[4]
  inhibition: Active
[5]
  inhibition: 95%

## COC(=O)c1ccccc1OCCCCCCn1c2ccc(OC)cc2c2c(C)ccc(C)c21
[6]
  inhibition: 1%

## COC(=O)c1cc(OCCCCCn2c3ccccc3c3ccc(O)cc32)cc(C(=O)OC)c1
[6]
  inhibition: 1%

## COC(=O)c1cc(OCCCCCCn2c3ccccc3c3c(O)cccc32)cc(C(=O)OC)c1
[6]
  inhibition: 5%

## COC(=O)c1cc(OCCCCCn2c3ccc(OC)cc3c3c(C)ccc(C)c32)cc(C(=O)OC)c1
[1]
  inhibition: inactive
[2]
  Activity: inactive
[3]
  inhibition: inactive
[4]
  inhibition: Active
[5]
  inhibition: 50%

## COC(=O)c1ccccc1OCCCCCCn1c2ccccc2c2ccc(O)cc21
[6]
  inhibition: 1%

## COC(=O)c1cc(OCCCCCn2c3ccccc3c3c(O)cccc32)cc(C(=O)OC)c1
[6]
  inhibition: 20%

## COC(=O)c1cc(OCCCCCCCn2c3ccccc3c3ccc(O)cc32)cc(C(=O)OC)c1
[6]
  inhibition: 5%

## COC(=O)c1ccccc1OCCCCCn1c2ccc(OC)cc2c2c(C)ccc(C)c21
[6]
  inhibition: 3%

## COC(=O)c1cc(OCCCCCCn2c3ccccc3c3ccc(O)cc32)cc(C(=O)OC)c1
[6]
  inhibition: 1%

## COC(=O)c1cc(OCCCCCCCn2c3ccc(OC)cc3c3c(C)ccc(C)c32)cc(C(=O)OC)c1
[1]
  inhibition: inactive
[2]
  Activity: inactive
[3]
  inhibition: inactive
[4]
  inhibition: Active
[5]
  inhibition: 90%

## COC(=O)c1cc(OCCCCCCCn2c3ccccc3c3c(O)cccc32)cc(C(=O)OC)c1
[6]
  inhibition: 6%

## COC(=O)c1ccccc1OCCCCCCCn1c2ccc(OC)cc2c2c(C)ccc(C)c21
[6]
  inhibition: 6%

## COC(=O)c1ccccc1OCCCCCCn1c2ccccc2c2c(O)cccc21
[6]
  inhibition: 3%
